Activity data for 14 molecules are collected here from ChEMBL document CHEMBL3272141, “Potential long-acting anticonvulsants. 2. Synthesis and activity of succinimides containing an alkylating group on nitrogen or at the 3 position” (J Med Chem, 1977).

The test system of experiment [1] is Mus musculus. The experiment can be described thus: Anticonvulsant activity against maximal electroshock-induced seizures in Carworth Farms No.1 mouse up to 300 mg/kg. The class given is functional, organism-based. The arrangement: dose 300 mg/kg. In a few lines: (§1)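 Male Carworth Farms No. 1 mice were used, with the highest dose tested being 300 mg/kg.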
Experiment [2] relates to Mus musculus. The experiment can be described thus: Anticonvulsant activity against metrazole-induced seizures in Carworth Farms No.1 mouse up to 300 mg/kg. The class given is functional, organism-based. The arrangement: dose 300 mg/kg. An outline of the steps: as §1

Active and inactive are the calls of the source. The calls are words filed in the database; no cut-off is given here.

Turning to `O=C(CCl)NCCN1C(=O)CC(c2ccccc2)C1=O` (stereo not drawn), the outcome in the experiment on Mus musculus [1] and with Mus musculus [2] was inactive.

Turning to `CN1C(=O)C(CCNC(=O)CCl)C(C)(c2ccccc2)C1=O` (stereo not drawn), the outcome with Mus musculus [1] and with Mus musculus [2] was inactive.

Consider `N#CCN1C(=O)CC(c2ccccc2)C1=O` (stereo not drawn), for which the outcome with Mus musculus [1] and in the experiment with Mus musculus [2] was inactive.

For `O=C(CCl)N1C(=O)CC(c2ccccc2)C1=O` (stereo not drawn), the outcome with Mus musculus [1] and in the experiment with Mus musculus [2] was inactive.

As for `O=C(O)/C=C\C(=O)NCCN1C(=O)CC(c2ccccc2)C1=O` (stereo not drawn), the outcome with Mus musculus [1] and in the experiment with Mus musculus [2] was inactive.

Regarding `O=C(O)/C=C\C(=O)Nc1ccc(CCN2C(=O)CC(c3ccccc3)C2=O)cc1` (stereo not drawn), the result with Mus musculus [1] and with Mus musculus [2] was inactive.

Turning to `O=C1CC(c2ccccc2)C(=O)N1CCc1ccccc1` (stereo not drawn), the outcome with Mus musculus [1] and in the experiment with Mus musculus [2] was inactive.

On to `CC(=O)Nc1ccc(CCN2C(=O)CC(c3ccccc3)C2=O)cc1` (stereo not drawn), for which the outcome in the experiment on Mus musculus [1] and in the experiment with Mus musculus [2] was inactive.

For `O=C(CCl)NCCCN1C(=O)CC(CCCNC(=O)CCl)(c2ccccc2)C1=O` (stereo not drawn), the outcome with Mus musculus [1] and in the experiment with Mus musculus [2] was inactive.

As to `O=C1CC(c2ccccc2)C(=O)N1CCc1ccc(N2C(=O)C=CC2=O)cc1` (stereo not drawn), the outcome in the experiment with Mus musculus [1] and in the experiment on Mus musculus [2] was inactive.

As for `O=C1C=CC(=O)N1CCN1C(=O)CC(c2ccccc2)C1=O` (stereo not drawn), the result in the experiment with Mus musculus [1] and in the experiment on Mus musculus [2] was inactive.

Consider `O=C(CCl)Nc1ccc(CCN2C(=O)CC(c3ccccc3)C2=O)cc1` (stereo not drawn), for which the result with Mus musculus [1] and with Mus musculus [2] was inactive.

Regarding `Nc1ccc(CCN2C(=O)CC(c3ccccc3)C2=O)cc1` (stereo not drawn), the result in the experiment with Mus musculus [1] and in the experiment with Mus musculus [2] was inactive.

For `NCCN1C(=O)CC(c2ccccc2)C1=O` (stereo not drawn), the outcome with Mus musculus [1] and in the experiment with Mus musculus [2] was inactive.
